Consider seven molecules from ChEMBL document CHEMBL1124026, “Nitrosoimidazoles: highly bactericidal analogues of 5-nitroimidazole drugs” (J Med Chem, 1988).

One may read the half-life as how long it takes for the measured level to halve. The term MIC denotes the lowest concentration that inhibits growth of the organism. A low value points to greater potency.

≈ marks a conversion by molar mass, not a printed value.

A short description of data set [1]: Half-life measured on Bacteroides fragilis in BHIS medium. It is filed as ADME, organism-based. The following applies: Bacteroides fragilis culture.
Data set [2] is described as follows: Half-life measured on Escherichia coli SR58 in BHI medium; value ranges from 1-3. The following applies: Escherichia coli SR58 culture. It counts as ADME, organism-based.
Data set [3] can be described thus: Half-life measured in 0.1 M KPO4 buffer at PH 7. It counts as ADME. The following applies: 0.1 M potassium phosphate buffer. The gist of the method: (§1)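 Decay followed as loss of UV absorbance at each compound's absorbance maximum in 0.1 M potassium phosphate, pH 7.0, 0.05–1.0 mM compound. Decay first order; half-life taken as time to 50% absorbance loss, from linear regression, given as mean ± standard deviation.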

Data set [4] deals with Escherichia coli. As to the kind of experiment: Minimum inhibitory concentration measured against Escherichia coli SR58 strain (RecA- UvrB-). It is filed as functional. The gist of the method:
(§2)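 Compounds serially diluted 2-fold in BHIS medium containing 5% Me2SO. Each well inoculated with bacteria from a stationary-phase culture, suspension at 10^7 cfu/mL. Incubated anaerobically at 37 °C in Gaspak jars; growth read after 17 h.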

For data set [5], the system named is Escherichia coli. As to the kind of experiment: Minimum inhibitory concentration measured against Escherichia coli AB1157 strain (Uvr+ Rec+). It counts as functional. The gist of the method: as §2
Data set [6] relates to Escherichia coli. Description: Minimum inhibitory concentration measured against Escherichia coli AB1885 strain (UvrB- Rec+). It is filed as functional. The gist of the method:
as §2

Data set [7] relates to Escherichia coli. As to the kind of experiment: Minimum inhibitory concentration measured against Escherichia coli EE128 strain (Uvr+ RecA-). It counts as functional. The gist of the method: as §2
The subject of data set [8] is Escherichia coli. As to the kind of experiment: Minimum inhibitory concentration measured against Escherichia coli EE349 strain (UvrB- Rec+). It counts as functional. The gist of the method: as §2
The subject of a further data set is Bacteroides fragilis. As to the kind of experiment: Minimum inhibitory concentration measured against Bacteroides fragilis strain. It counts as functional. The gist of the method: as §2
Another data set relates to Clostridium perfringens. As to the kind of experiment: Minimum inhibitory concentration measured against Clostridium perfringens strain. It is filed as functional. The gist of the method:
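Twofold serial dilutions in BHIS medium with 5% Me2SO; each well inoculated with stationary-phase bacterial suspension (10^7 cfu/mL). Plates incubated anaerobically at 37 °C in Gaspak jars; growth scored after 17 h.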

A short description of data set [9]: Half-life measured on Escherichia coli SR58 in BHI medium; value ranges from 3-4. It counts as ADME, organism-based. The following applies: Escherichia coli SR58 culture.
Data set [10] in a line: Half-life measured in BHI spent medium. It counts as ADME. The gist of the method: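 Spent BHI medium prepared by removing E. coli by centrifugation and filtration after maximal logarithmic growth. Compound at 0.05–1.0 mM; UV absorbance at its maximum followed. First-order half-life (time to 50% absorbance loss) from linear regression, mean ± standard deviation.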
The nature of data set [11]: Half-life measured on Escherichia coli SR58 in BHI medium; value ranges from 4-6. To be noted: Escherichia coli SR58 culture. It is filed as ADME, organism-based.
Data set [12] can be described thus: Half-life measured in 0.1 M KPO4 buffer atPH 7. It is filed as ADME. The following applies: 0.1 M potassium phosphate buffer, pH 7. In outline:
as §1

As to `O=Nc1[nH]cnc1-c1ccccc1`, the half-life in data set [1] was less than 2 min; in [2], 1 min; in [3] it was 330 min.

Regarding `Cn1cnc(-c2ccccc2)c1[N+](=O)[O-]`, the MIC against Escherichia coli [4] is 8 µM (≈ 1.63 µg/mL); with Escherichia coli [5] it was more than 500 µM; with Escherichia coli [6], more than 500 µM; in the data set on Escherichia coli [7] it was 30 µM (≈ 6.1 µg/mL); against Escherichia coli [8], 100 µM (≈ 20.3 µg/mL); against Bacteroides fragilis, less than 2 µM. In the data set on Clostridium perfringens, this molecule gave an MIC of 15 µM (≈ 3.05 µg/mL).

As for `Cn1cnc(-c2ccccc2)c1N=O`, the half-life in [9] was 3 min; in data set [1], less than 2 min; in [10], 40 min; in data set [3], 540 min.

As to `Cn1cnc(N=O)c1-c1ccccc1`, the half-life was 4 min in [11], less than 2 min in [1], 160 min in data set [10] and more than 600 min in data set [12].

As to `Cn1cnc([N+](=O)[O-])c1-c1ccccc1`, the MIC against Escherichia coli [4] is 500 µM (≈ 102 µg/mL); in the data set with Escherichia coli [5], more than 500 µM; against Escherichia coli [6], more than 500 µM; in the data set with Escherichia coli [7], more than 500 µM; in the data set on Escherichia coli [8] it was not below 500 µM; in the data set on Bacteroides fragilis, 500 µM (≈ 102 µg/mL). In the data set with Clostridium perfringens, this molecule displayed an MIC of more than 500 µM.

For `O=[N+]([O-])c1[nH]cnc1-c1ccccc1`, the MIC against Escherichia coli [4] is 130 µM (≈ 24.6 µg/mL); against Escherichia coli [5], more than 500 µM; against Escherichia coli [6], more than 500 µM; in the data set on Bacteroides fragilis, 30 µM (≈ 5.68 µg/mL); in the data set on Clostridium perfringens it was 250 µM (≈ 47.3 µg/mL).

Consider `Cc1ncc([N+](=O)[O-])n1CCO` [METRONIDAZOLE], for which the MIC was 100 µM (≈ 17.1 µg/mL) against Escherichia coli [4]; more than 500 µM against Escherichia coli [5]; more than 500 µM in the data set on Escherichia coli [6]; 600 µM (≈ 103 µg/mL) against Escherichia coli [7]; more than 600 µM against Escherichia coli [8]; 6 µM (≈ 1.03 µg/mL) with Bacteroides fragilis. Further, in the data set with Clostridium perfringens, the MIC came out at 13 µM (≈ 2.23 µg/mL).
